Results published in ChEMBL document CHEMBL5674883, “The Heterochromatin Landscape in Migrating Cells and the Importance of H3K27me3 for Associated Transcriptome Alterations” (Cells, 2018).

Assays:
Type in all cases: cell-based
[1] = molecular target: T1, RNA polymerase II (Mus musculus) (UniProt P08775+Q8CFI7+P97760+A0A3Q4L2S8+Q80UW8+P61219+P62488+Q923G2+P60898+O08740+Q63871+P62876); test: Inhibition of RNA polymerase II in mouse B16-F1 migrating cells assessed as fold change in Vps72-RNA stability at 0.1 mM measured by […] analysis relative to control cells
[2] = molecular target: T1, RNA polymerase II (Mus musculus); test: Inhibition of RNA polymerase II in mouse B16-F1 migrating cells assessed as fold change in Tk2-RNA stability at 0.1 mM measured by […] analysis relative to control cells
[3] = molecular target: T1, RNA polymerase II (Mus musculus); test: Inhibition of RNA polymerase II in mouse B16-F1 migrating cells assessed as fold change in Fkbp8-RNA stability at 0.1 mM measured by ChIP-seq analysis relative to control cells
[4] = molecular target: T1, RNA polymerase II (Mus musculus); test: Inhibition of RNA polymerase II in mouse B16-F1 migrating cells assessed as fold change in Vegfa-RNA stability at 0.1 mM measured by […] analysis relative to control cells
[5] = molecular target: T1, RNA polymerase II (Mus musculus); test: Inhibition of RNA polymerase II in mouse B16-F1 migrating cells assessed as fold change in Ifit2-RNA stability at 0.1 mM measured by […] analysis relative to control cells
In short: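 Mouse B16-F1 melanoma cells grown to confluence on fibronectin in DMEM/10% FCS at 37 °C, 7% CO2. Migration induced by multiple scratches and 3 h incubation; unscratched controls. DRB 0.1 mM added 3 h before lysis. RNA from poly A-selected mRNA was sequenced (RNA-seq, three replicates per DRB group). Fold change computed for DRB-treated migrating vs DRB-treated control cells; cutoffs fold change >1.3, FDR <0.05.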

[6] = molecular target: T1, RNA polymerase II (Mus musculus); test: Inhibition of RNA polymerase II in mouse B16-F1 migrating cells assessed as fold change in Chd1-RNA stability at 0.1 mM measured by ChIP-seq analysis relative to control cells
[7] = molecular target: T1, RNA polymerase II (Mus musculus); test: Inhibition of RNA polymerase II in mouse B16-F1 migrating cells assessed as fold change in Gulp1-RNA stability at 0.1 mM measured by ChIP-seq analysis relative to control cells
[8] = molecular target: T1, RNA polymerase II (Mus musculus); test: Inhibition of RNA polymerase II in mouse B16-F1 migrating cells assessed as fold change in Adam17-RNA stability at 0.1 mM measured by […] analysis relative to control cells
[9] = molecular target: T1, RNA polymerase II (Mus musculus); test: Inhibition of RNA polymerase II in mouse B16-F1 migrating cells assessed as fold change in Stx8-RNA stability at 0.1 mM measured by […] analysis relative to control cells
[10] = molecular target: T1, RNA polymerase II (Mus musculus); test: Inhibition of RNA polymerase II in mouse B16-F1 migrating cells assessed as fold change in Crbn-RNA stability at 0.1 mM measured by ChIP-seq analysis relative to control cells
[11] = molecular target: T1, RNA polymerase II (Mus musculus); test: Inhibition of RNA polymerase II in mouse B16-F1 migrating cells assessed as fold change in Mbtd1-RNA stability at 0.1 mM measured by ChIP-seq analysis relative to control cells
[12] = molecular target: T1, RNA polymerase II (Mus musculus); test: Inhibition of RNA polymerase II in mouse B16-F1 migrating cells assessed as fold change in Rpl14-RNA stability at 0.1 mM measured by […] analysis relative to control cells
[13] = molecular target: T1, RNA polymerase II (Mus musculus); test: Inhibition of RNA polymerase II in mouse B16-F1 migrating cells assessed as fold change in Mtch1-RNA stability at 0.1 mM measured by ChIP-seq analysis relative to control cells
[14] = molecular target: T1, RNA polymerase II (Mus musculus); test: Inhibition of RNA polymerase II in mouse B16-F1 migrating cells assessed as fold change in Uba52-RNA stability at 0.1 mM measured by […] analysis relative to control cells
[15] = molecular target: T1, RNA polymerase II (Mus musculus); test: Inhibition of RNA polymerase II in mouse B16-F1 migrating cells assessed as fold change in 2310030G06Rik-RNA stability at 0.1 mM measured by […] analysis relative to control cells
[16] = molecular target: Histone-lysine N-methyltransferase EZH2 (Mus musculus) (UniProt Q61188); test: Inhibition of EZH2 in mouse B16-F1 migrating cells assessed as fold change in H3K27me3-buffered regulated Pltp-mRNA expression at 3 uM measured by […] analysis relative to control cells
In short: (§1)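 Confluent B16-F1 cells on fibronectin-coated plates, cultured at 37 °C and 7% CO2, were scratched at multiple sites to induce migration. They were then held 3 h in growth medium containing 3 µM GSK343, with the inhibitor added 3 h before lysis. Unscratched cells served as controls. Poly A mRNA was analysed by RNA-seq (n=3 GSK343, n=5 controls). Linear models removed batch effects, and buffered genes were those altered only under GSK343 (FDR <0.05, fold change >1.3).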

[17] = molecular target: Histone-lysine N-methyltransferase EZH2 (Mus musculus) (UniProt Q61188); test: Inhibition of EZH2 in mouse B16-F1 migrating cells assessed as fold change in H3K27me3-buffered regulated Fam184b-mRNA expression at 3 uM measured by […] analysis relative to control cells; in short: as §1
[18] = molecular target: Histone-lysine N-methyltransferase EZH2 (Mus musculus) (UniProt Q61188); test: Inhibition of EZH2 in mouse B16-F1 migrating cells assessed as fold change in H3K27me3-buffered regulated Slc39a14-mRNA expression at 3 uM measured by […] analysis relative to control cells
In short: (§2)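 Confluent B16-F1 cells on fibronectin-coated plates were scratched at multiple sites, washed once with DMEM and left to migrate 3 h in growth medium (37 °C, 7% CO2); unscratched cells served as control. GSK343 (3 µM) was added 3 h before lysis. Poly A mRNA was sequenced (RNA-seq), with 5 replicates for untreated and 3 for treated cells. Differential expression was called by linear model with batch correction, at FDR <0.05 and fold change ≥1.3.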

[19] = molecular target: Histone-lysine N-methyltransferase EZH2 (Mus musculus) (UniProt Q61188); test: Inhibition of EZH2 in mouse B16-F1 migrating cells assessed as fold change in H3K27me3-buffered regulated Dlg4-mRNA expression at 3 uM measured by ChIP-seq analysis relative to control cells; in short: as §1
[20] = molecular target: Histone-lysine N-methyltransferase EZH2 (Mus musculus) (UniProt Q61188); test: Inhibition of EZH2 in mouse B16-F1 migrating cells assessed as fold change in H3K27me3-independent regulated Ltbp1-mRNA expression at 3 uM measured by […] analysis relative to control cells; in short: as §2
[21] = molecular target: Histone-lysine N-methyltransferase EZH2 (Mus musculus) (UniProt Q61188); test: Inhibition of EZH2 in mouse B16-F1 migrating cells assessed as fold change in H3K27me3-buffered regulated 5031439G07Rik-mRNA expression at 3 uM measured by […] analysis relative to control cells; in short: as §1
[22] = molecular target: Histone-lysine N-methyltransferase EZH2 (Mus musculus) (UniProt Q61188); test: Inhibition of EZH2 in mouse B16-F1 migrating cells assessed as fold change in H3K27me3-buffered regulated Mpp7-mRNA expression at 3 uM measured by […] analysis relative to control cells; in short: as §1
[23] = molecular target: Histone-lysine N-methyltransferase EZH2 (Mus musculus) (UniProt Q61188); test: Inhibition of EZH2 in mouse B16-F1 migrating cells assessed as fold change in H3K27me3-buffered regulated Edrf1-mRNA expression at 3 uM measured by ChIP-seq analysis relative to control cells; in short: as §1
[24] = molecular target: Histone-lysine N-methyltransferase EZH2 (Mus musculus) (UniProt Q61188); test: Inhibition of EZH2 in mouse B16-F1 migrating cells assessed as fold change in H3K27me3-buffered regulated Hdac10-mRNA expression at 3 uM measured by […] analysis relative to control cells; in short: as §1

Chain of Histone-lysine N-methyltransferase EZH2 (Mus musculus) (Q61188 whole entry): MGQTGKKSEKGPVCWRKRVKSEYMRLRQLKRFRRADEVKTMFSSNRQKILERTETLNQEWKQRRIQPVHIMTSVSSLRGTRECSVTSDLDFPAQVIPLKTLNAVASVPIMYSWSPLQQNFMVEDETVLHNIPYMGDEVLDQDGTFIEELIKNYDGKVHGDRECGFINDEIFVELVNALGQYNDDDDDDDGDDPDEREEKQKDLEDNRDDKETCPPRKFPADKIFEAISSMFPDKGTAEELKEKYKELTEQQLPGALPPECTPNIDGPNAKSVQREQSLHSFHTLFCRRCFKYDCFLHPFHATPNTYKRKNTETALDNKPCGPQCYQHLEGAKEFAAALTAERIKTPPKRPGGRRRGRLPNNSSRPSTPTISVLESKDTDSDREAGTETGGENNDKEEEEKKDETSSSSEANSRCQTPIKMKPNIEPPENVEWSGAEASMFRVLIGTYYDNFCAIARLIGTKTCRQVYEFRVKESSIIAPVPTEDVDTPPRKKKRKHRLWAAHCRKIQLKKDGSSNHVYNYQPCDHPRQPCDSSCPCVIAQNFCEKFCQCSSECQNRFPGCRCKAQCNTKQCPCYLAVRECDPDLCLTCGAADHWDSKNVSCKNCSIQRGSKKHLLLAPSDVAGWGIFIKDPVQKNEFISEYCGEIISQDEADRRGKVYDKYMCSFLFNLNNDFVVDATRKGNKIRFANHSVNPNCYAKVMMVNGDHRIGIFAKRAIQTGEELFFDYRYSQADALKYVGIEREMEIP

OC[C@H]1O[C@@H](n2cnc3cc(Cl)c(Cl)cc32)[C@H](O)[C@@H]1O
log2FC [1]: 0.46
log2FC [2]: 0.79
log2FC [3]: 0.41
log2FC [4]: 0.67
log2FC [5]: -0.69
log2FC [6]: -0.56
log2FC [7]: -0.97
log2FC [8]: -0.56
log2FC [9]: 0.48
log2FC [10]: -0.45
log2FC [11]: -0.62
log2FC [12]: 0.49
log2FC [13]: 0.46
log2FC [14]: 0.49
log2FC [15]: -0.91

CCCc1cc(C)[nH]c(=O)c1CNC(=O)c1cc(-c2ccnc(N3CCN(C)CC3)c2)cc2c1cnn2C(C)C
log2FC [16]: 0.39
log2FC [17]: -0.72
log2FC [18]: 0.46
log2FC [19]: 0.39
log2FC [20]: 1.19
log2FC [21]: 0.45
log2FC [22]: 0.51
log2FC [23]: -0.41
log2FC [24]: -0.44
